Data on four molecules can be found in ChEMBL document CHEMBL3580642, “Cytotoxic Bryostatin Derivatives from the South China Sea Bryozoan Bugula neritina” (J Nat Prod, 2015).

Assay [1] relates to K562. As to the kind of experiment: Cytotoxicity against human K562 cells assessed as reduction in cell viability incubated for 72 hrs by MTT method. The assay is classed as functional, cell-based. The following applies: K562, 72 h. The method, boiled down: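 Cells were grown in RPMI-1640 or DMEM with 10% FBS at 37 °C, humidified 5% CO2. Adherent cells attached for 12 h before dosing, and suspension cells were seeded at 1 × 10^5 cells/mL. […] MTT read-out used DMSO solubilisation and OD 490 nm. IC50 came from mean OD versus concentration curves.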
A general note: Formazan colour is commonly taken as a measure of viable cells.

Another assay concerns SGC-7901. The assay is described as follows: Cytotoxicity against human SGC7901 cells assessed as reduction in cell viability at 20 ug/ml incubated for 72 hrs by MTT method. Type of assay: functional, cell-based. The method, boiled down:
(§1)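 Cultures were kept in RPMI-1640 or DMEM with 10% FBS at 37 °C, 5% CO2. Adherent cells were dosed after 12 h attachment, and suspension cells were seeded at 1 × 10^5 cells/mL. Triplicate 72 h exposure was followed by MTT, DMSO solubilisation and OD 490 nm. Activity was scored at a concentration of 20 μg/mL.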

Assay [2] deals with U-937. The assay is described as follows: Cytotoxicity against human U937 cells assessed as reduction in cell viability incubated for 72 hrs by MTT method. The assay is classed as functional, cell-based. Particulars: U-937, 72 h.
Assay [3] relates to HeLa. The assay is described as follows: Cytotoxicity against human HeLa cells assessed as reduction in cell viability at 20 ug/ml incubated for 72 hrs by MTT method. The assay is classed as functional, cell-based. The method, boiled down: as §1
The nature of assay [4]: Cytotoxicity against human SGC7901 cells assessed as reduction in cell viability incubated for 72 hrs by MTT method. The following applies: SGC-7901, 72 h.
For assay [5], the system named is HeLa. The assay is described as follows: Cytotoxicity against human HeLa cells assessed as reduction in cell viability incubated for 72 hrs by MTT method.
In assay [6] the test system is U-937. As to the kind of experiment: Cytotoxicity against human U937 cells assessed as reduction in cell viability at 20 ug/ml incubated for 72 hrs by MTT method. The assay is classed as functional, cell-based. The method, boiled down: as §1
Assay [7] relates to K562. The assay is described as follows: Cytotoxicity against human K562 cells assessed as reduction in cell viability at 20 ug/ml incubated for 72 hrs by MTT method. Type of assay: functional, cell-based. The method, boiled down: as §1

pIC50: −log10 of the molar value. The source made the active and inactive calls. No cut-off for these calls is given here.

Regarding `CCCC(=O)O[C@H]1/C(=C/C(=O)OC)C[C@H]2C[C@H]([C@@H](C)O)OC(=O)C[C@H](O)C[C@@H]3C[C@H](OC(=O)C(C)(C)C)C(C)(C)[C@](O)(C[C@@H]4C/C(=C/C(=O)OC)C[C@H](/C=C/[C@H](C)[C@]1(O)O2)O4)O3`, the pIC50 (commonly −log10 of the IC50, conventionally taken in molar units) is 5.00 in the assay on K562 [1] and 5.11 in the assay with U-937 [2]. In addition, the inhibition entry in the assay with SGC-7901 and in the assay with HeLa [3] was “inactive” throughout.

For `COc1cccc2c1C(=O)c1c(O)c3c(c(O)c1C2=O)C[C@@](O)(C(=O)CO)C[C@@H]3O[C@H]1C[C@H](N)[C@H](O)[C@H](C)O1` [DOXORUBICIN], the pIC50 in assay [4] is 6.70; with HeLa [5], 7.00; in the assay on K562 [1] it was 6.70.

For the molecule `CCCC(=O)O[C@H]1/C(=C/C(=O)OC)C[C@@H]2C[C@H]([C@@H](C)O)OC(=O)C[C@H](O)C[C@@H]3C[C@H](OC(=O)CC(C)C)C(C)(C)[C@](O)(C[C@@H]4C/C(=C/C(=O)OC)C[C@H](/C=C/C(C)(C)[C@]1(O)O2)O4)O3`, the inhibition entry with U-937 [6], with K562 [7], with SGC-7901 and in the assay with HeLa [3] was “inactive” throughout.

With `CCCC(=O)O[C@H]1/C(=C/C(=O)OC)C[C@H]2C[C@H]([C@@H](C)O)OC(=O)C[C@H](O)C[C@@H]3C[C@H](OC(=O)C(C)(C)C)C(C)(C)[C@](OC)(C[C@@H]4C/C(=C/C(=O)OC)C[C@H](/C=C/C(C)(C)[C@]1(O)O2)O4)O3`, the inhibition result in the assay with U-937 [6], in the assay on K562 [7], in the assay with SGC-7901 and in the assay with HeLa [3] was “inactive” in each case.
